From ChEMBL document CHEMBL5634162, “Cyclohexylalanine-Containing α-Helical Amphipathic Peptide Targets Cardiolipin, Rescuing Mitochondrial Dysfunction in Kidney Injury” (J Med Chem, 2024)
Activity calls are given as the source filed them. No cut-off for these calls is given here. Where a SMILES comes first, the peptide text is derived from it. Bridges are numbered along the chain shown (N, C = ends). Roman numbers before positions name the chains, in order. [ ]: non-standard residue; d: D form. The star is where a group is joined. 5TAMRA = CN(C)c1ccc2c(c1)Oc1cc(N(C)C)ccc1C21OC(=O)c2cc(C(=O)*)ccc21; Cha = N[C@@H](CC1CCCCC1)C(=O)O

Tests used:
[1] = test system: HeLa; experiment: Induction of CCCP-reduced ATP production in human HeLa cells incubated for 3 hrs followed by CCCP addition measured after 1 hr by luminescence based analysis; assay type: functional, cell-based; settings: dose 5-20 nM, time 4.0 hrs
Procedure, shortened: (§1)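 Cellular ATP measured by luminescence with an ATP detection kit after peptide pretreatment.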

[2] = test system: Mus musculus; experiment: Protection against […] C57BL/6 mouse model assessed as reduction in serum BUN level at 1 mg/kg, ip administered thrice a week prior to induction of bilateral ischemia-reperfusion injury measured after 6 days; assay type: functional, organism-based; settings: time 6.0 day
[3] = Drug localization in H2O2-damaged mitochondria of human tubular epithelial cells pretreated for 3 hrs followed by H2O2 addition measured after 30 mins by fluorescence based analysis; assay type: ADME; settings: epithelial cell, time 3.5 hrs
[4] = test system: HeLa; experiment: Inhibition of H2O2-induced intracellular ROS level in human HeLa cells at EC50 incubated for […] followed by H2O2 addition measured for 10 mins by H2DCFDA probe based analysis; assay type: functional, cell-based; settings: time 220.0 min
[5] = test system: Mus musculus; experiment: Protection against colistin-induced nephrotoxicity in C57BL/6 mouse model assessed as reduction in blood creatinine level at 1 mg/kg, ip administered once every other day measured upto 7 days; assay type: functional, organism-based; settings: time <= 7.0 day
Procedure, shortened: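 Male C57BL/6 mice, 7 weeks: colistin 20 mg/kg sc daily for 7 days, peptide 1 mg/kg ip every other day, n = 5 per group. BUN by autoanalyzer and creatinine by modified Jaffe reaction after 7 days; mean ± SEM.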

[6] = Drug localization in endosomes of human HeLa cells expressing endosome markers at 100 nM incubated for 3 hrs by GFP based analysis; assay type: ADME, subcellular; settings: 0.1 µM
Procedure, shortened: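 HeLa cells expressing early-endosome GFP marker (16 h) given TAMRA-labelled peptide 100 nM for 3 h plus LysoTracker 50 nM; confocal imaging with Pearson correlation.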

[7] = test system: Mus musculus; experiment: Protection against […] C57BL/6 mouse model assessed as decrease in NGAL level at 1 mg/kg, ip administered thrice a week prior to induction of bilateral ischemia-reperfusion injury measured after 6 days by Western blot analysis; assay type: functional, organism-based; settings: time 6.0 day
[8] = test system: Mus musculus; experiment: Protection against […] C57BL/6 mouse model assessed as reduction in inflammatory cell infiltration at 1 mg/kg, ip administered thrice a week prior to induction of bilateral ischemia-reperfusion injury measured after 6 days by IHC analysis; assay type: functional, organism-based; settings: time 6.0 day
[9] = Drug localization in lysosomes of human HeLa cells at 100 nM incubated for 3 hrs in presence of CCCP by NAO probe based analysis; assay type: ADME, subcellular, Lysosome; settings: 0.1 µM
Procedure, shortened: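 HeLa cells given TAMRA-labelled peptide 100 nM for 3 h and cardiolipin stained with NAO (100 nM, 1 h), with or without 20 μM CCCP for 30 min; LysoTracker 50 nM. Confocal images, Pearson r from five independent images (63×) per condition.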

[10] = test system: HeLa; experiment: Induction of antimycin A-reduced ATP production in human HeLa cells incubated for 3 hrs followed by antimycin A addition measured after 3 hrs by luminescence based analysis; assay type: functional, cell-based; settings: dose 10-20 nM, time 6.0 hrs; procedure, shortened: as §1
[11] = test system: Epithelial cell; experiment: Reversal of H2O2-induced mitochondrial dysfunction in human tubular epithelial cells assessed as increase in OCR level measured for 40 to 60 mins by Seahorse assay; assay type: functional, cell-based; settings: dose 10-50 nM, time 40-60 min
Procedure, shortened: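 hTECs were exposed to H2O2 with peptide at 10 or 50 nM (n = 6 per group), then run on a Seahorse XFe96. OCR was read after sequential 2 μM oligomycin, 1 μM FCCP, and 0.5 μM rotenone/antimycin A. ECAR was read after 10 mM glucose, 1 μM oligomycin and 50 mM 2-DG. Glycolytic proton efflux rate was taken as glycoATP production rate.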

[12] = test system: Mus musculus; experiment: Protection against […] C57BL/6 mouse model assessed as increase in NQO-1 mRNA level at 1 mg/kg, ip administered thrice a week prior to induction of bilateral ischemia-reperfusion injury measured after 6 days by qPCR analysis; assay type: functional, organism-based; settings: time 6.0 day
[13] = test system: Lipid bilayer; experiment: Binding affinity to cardiolipin-rich POPC/POPE by SPR analysis
[14] = test system: Mus musculus; experiment: Protection against colistin-induced nephrotoxicity in C57BL/6 mouse model assessed as appearance of cristae formation in mitochondria of kidney at 1 mg/kg, ip administered once every other day measured after 7 days by TEM analysis; assay type: functional, organism-based; settings: time 7.0 day
Procedure, shortened: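 Male C57BL/6 mice, 7 weeks, given colistin 20 mg/kg sc daily for 7 days with peptide 1 mg/kg ip once every other day, n = 5 per group; kidney mitochondria examined by TEM.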

[15] = test system: Epithelial cell; experiment: Reversal of H2O2-induced IL-18 mRNA level in human tubular epithelial cells at 10 to 100 nM by qPCR analysis; assay type: functional, cell-based; settings: dose 10-100 nM
[16] = test system: Epithelial cell; experiment: Reversal of H2O2-induced IL-1beta mRNA level in human tubular epithelial cells at 10 to 100 nM by qPCR analysis; assay type: functional, cell-based; settings: dose 10-100 nM
[17] = test system: Mus musculus; experiment: Protection against colistin-induced nephrotoxicity in C57BL/6 mouse model assessed as reduction in 8-OHdG level at 1 mg/kg, ip administered once every other day measured after 7 days by IHC analysis; assay type: functional, organism-based; settings: time 7.0 day
Procedure, shortened: (§2)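 Male C57BL/6 mice, 7 weeks: colistin 20 mg/kg sc daily for 7 days, peptide 1 mg/kg ip once every other day, n = 5 per group. Day-7 kidney sections, citrate antigen retrieval, immunohistochemistry with HRP polymer secondary and hematoxylin counterstain; PAS and Masson's trichrome for damage.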

[18] = test system: Mus musculus; experiment: Protection against colistin-induced nephrotoxicity in C57BL/6 mouse model assessed as reduction in cyt C level at 1 mg/kg, ip administered once every other day measured after 7 days by IHC analysis; assay type: functional, organism-based; settings: time 7.0 day
Procedure, shortened: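 Seven-week-old male C57BL/6 mice got colistin 20 mg/kg SC daily for 7 days plus peptide 1 mg/kg intraperitoneally every other day; groups of n = 5 (control, colistin, colistin + peptide). Kidneys were taken at day 7. Cytochrome C was detected by immunohistochemistry (citrate antigen retrieval, HRP-polymer detection, hematoxylin counterstain). Sections were also stained with PAS and Masson's trichrome to score histologic damage and fibrosis.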

[19] = test system: Epithelial cell; experiment: Reversal of H2O2-induced p21 mRNA level in human tubular epithelial cells at 10 to 100 nM by qPCR analysis; assay type: functional, cell-based; settings: dose 10-100 nM
[20] = test system: Mitochondria; experiment: Inhibition of antimycin A-induced mitochondrial ROS generation in human HeLa cells incubated for 190 mins followed by antimycin A addition measured after 90 mins by MitoSOX probe based analysis; assay type: functional; settings: dose lower […], dose upper 10.0 nM
Procedure, shortened: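 HeLa cells seeded, stained 24 h later with MitoSOX 5 μM for 10 min, washed, HBSS, read on plate reader at 37 °C (Ex/Em 510/580 nm).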

[21] = test system: Mus musculus; experiment: Protection against […] C57BL/6 mouse model assessed as decrease in cyt C level at 1 mg/kg, ip administered thrice a week prior to induction of bilateral ischemia-reperfusion injury measured after 6 days by IHC analysis; assay type: functional, organism-based; settings: time 6.0 day
[22] = test system: Mus musculus; experiment: Protection against colistin-induced nephrotoxicity in C57BL/6 mouse model assessed as reduction in acute tubular necrosis at 1 mg/kg, ip administered once every other day measured after 7 days by […] analysis; assay type: functional, organism-based; settings: time 7.0 day; procedure, shortened: as §2
[23] = test system: Mus musculus; experiment: Protection against colistin-induced nephrotoxicity in C57BL/6 mouse model assessed as reduction in NGAL level at 1 mg/kg, ip administered once every other day measured after 7 days by IHC analysis; assay type: functional, organism-based; settings: time 7.0 day; procedure, shortened: as §2

Compound: CC(=O)N[C@@H](CC1CCCCC1)C(=O)N[C@H]1CSSC[C@@H](C(=O)N[C@@H](CCCNC(=N)N)C(N)=O)NC(=O)[C@H](CC2CCCCC2)NC(=O)[C@H](CCCNC(=N)N)NC(=O)[C@H](CCCNC(=N)N)NC(=O)[C@H](CC2CCCCC2)NC(=O)[C@H](CC(C)C)NC(=O)[C@H](CCCNC(=N)N)NC(=O)[C@@H](NC(=O)[C@H](CC2CCCCC2)NC(=O)c2ccc3c(c2)C(=O)OC32c3ccc(N(C)C)cc3Oc3cc(N(C)C)ccc32)CSSC[C@@H](C(=O)N[C@@H](CCCNC(=N)N)C(N)=O)NC(=O)[C@H](CC2CCCCC2)NC(=O)[C@H](CCCNC(=N)N)NC(=O)[C@H](CCCNC(=N)N)NC(=O)[C@H](CC2CCCCC2)NC(=O)[C@H](CC(C)C)NC(=O)[C@H](CCCNC(=N)N)NC1=O (I: Ac-[Cha]CRL[Cha]RR[Cha]CR-NH2 / II: 5TAMRA-[Cha]CRL[Cha]RR[Cha]CR-NH2; disulfide I:2-II:9, I:9-II:2)
- Activity [1]: Dose-Dependent Effect
- Activity [2]: Active
- Drug uptake [3]: Active
- inhibition [4]: Active
- Activity [5]: Active
- Drug uptake [6]: Not Active
- Activity [7]: Active
- Activity [8]: Active
- Drug uptake [9]: Active
- Activity [10]: Dose-Dependent Effect
- Activity [11]: Dose-Dependent Effect
- Activity [12]: Active
- Activity [13]: Active
- Activity [14]: Active
- Activity [15]: Active
- Activity [16]: Active
- Activity [17]: Active
- Activity [18]: Active
- Activity [19]: Active
- inhibition [20]: Dose-Dependent Effect
- Activity [21]: Active
- Activity [22]: Active
- Activity [23]: Active
